Results: paper PMC9176367 (Journal of medicinal chemistry, 2022)

Experiments:
MRGPRX1 [1] = conditions: NIH MLPCN; cited from earlier work
human MRGPRX1 [2] = target: T1, human MRGPRX1 (Homo sapiens, UniProt Q96LB2); assay type: cell-based; conditions: MRGPRX1 PAM potency
How it was run: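 Stable human MRGPRX1 HEK293 cells seeded at 25,000/well and grown 2 days. Loaded with 2 μM Fluo-4 AM plus 1% Trypan Red in HBSS for 50 min at 37°C, then 10 min at room temperature. Serial HBSS dilutions of test compound added with EC20 BAM8–22; FLIPR read for 2 min as max–min fluorescence. […] Mean ± SEM, ≥3 experiments in quadruplicate.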

[3] = Metabolite identification in human liver microsomes; assay type: in vitro ADME; conditions: 60 min
humanized MRGPRX1 mice [4] = test: Sciatic nerve chronic constriction injury; assay type: in vivo; conditions: 100 mg/kg, po
How it was run: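 Humanized MRGPRX1 mice of both sexes (2–3 months, 20–30 g) under 2% isoflurane; left sciatic nerve loosely ligated with three sutures proximal to the branching point. Test compound given at 100 mg/kg po, vehicle as control. Hargreaves heat paw withdrawal latency measured before and after dosing on days 12 and 26 post-CCI (n=4–5/group). Two-way mixed-model ANOVA with Bonferroni; mean + SD.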

hERG channel = hERG channel (Homo sapiens, UniProt Q12809); test: hERG channel in Eurofins Cerep SafetyScreen 44; conditions: at 10 μM
humanized MRGPRX1 mice [5] = assay type: in vivo; conditions: 100 mg/kg oral, 0–1 hour post-drug
naïve MRGPRX1 mice [6] = test: Open field test in naïve MRGPRX1 mice; assay type: in vivo; conditions: 100 mg/kg, po, compared to pre-drug
naïve MRGPRX1 mice [7] = test: Rotarod test in naïve MRGPRX1 mice; assay type: in vivo; conditions: 100 mg/kg, po, vs vehicle-treated group and pre-treatment values
human MRGPRX1 [8] = target: T1, human MRGPRX1; test: MRGPRX1 intrinsic agonist activity in the absence of BAM8–22; assay type: cell-based; conditions: at concentrations up to 100 μM in the absence of BAM8–22
How it was run: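 Same stable human MRGPRX1 HEK293 FLIPR format: 25,000 cells/well for 2 days, then 2 μM Fluo-4 AM with 1% Trypan Red in HBSS for 50 min at 37°C and 10 min at room temperature. Serially diluted test compound added in HBSS alone, with HBSS as negative control and BAM8–22 as positive control. Max–min fluorescence recorded over 2 min.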

[9] = In vivo pharmacokinetics in mice after oral administration; conditions: for Kp: male, CD-1, mouse, po, 100 mg/kg, Tissue-to-plasma ratio (by AUC)
How it was run: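 Male CD1 mice (25–30 g, n=3) dosed by oral gavage at 100 mg/kg in 5% dimethylacetamide/10% Cremophor EL/10% Tween80/25% PEG400/50% water. Killed at 0.25–6 h; cardiac blood taken to plasma, spinal cord and brain flash-frozen. Acetonitrile extraction with losartan internal standard, then LC/MS/MS. Calibration 0.01–10 nmol/mL in naïve matrix, 1/x-weighted linear regression.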

[10] = test system: panel of 44 selected targets (Eurofins Cerep SafetyScreen 44); test: Off-target panel of 44 selected targets; conditions: at 10 μM
MRGPRX2 = target: T2, MRGPRX2 (Homo sapiens, UniProt Q96LB1); assay type: cell-based
T2 sequence (Q96LB1 1-330): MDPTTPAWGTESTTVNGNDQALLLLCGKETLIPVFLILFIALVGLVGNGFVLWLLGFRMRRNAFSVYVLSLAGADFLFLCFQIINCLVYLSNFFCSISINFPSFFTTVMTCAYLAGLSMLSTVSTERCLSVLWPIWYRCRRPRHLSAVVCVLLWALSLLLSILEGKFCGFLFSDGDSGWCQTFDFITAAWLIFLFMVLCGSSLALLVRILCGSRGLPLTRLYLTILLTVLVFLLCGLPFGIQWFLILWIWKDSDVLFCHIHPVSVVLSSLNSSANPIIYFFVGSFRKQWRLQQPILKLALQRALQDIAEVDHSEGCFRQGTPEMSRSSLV

MRGPRX1 [11] = conditions: cited from earlier work
[12] = spinal cord, 100 mg/kg po (table)

T1 sequence (Q96LB2 whole entry): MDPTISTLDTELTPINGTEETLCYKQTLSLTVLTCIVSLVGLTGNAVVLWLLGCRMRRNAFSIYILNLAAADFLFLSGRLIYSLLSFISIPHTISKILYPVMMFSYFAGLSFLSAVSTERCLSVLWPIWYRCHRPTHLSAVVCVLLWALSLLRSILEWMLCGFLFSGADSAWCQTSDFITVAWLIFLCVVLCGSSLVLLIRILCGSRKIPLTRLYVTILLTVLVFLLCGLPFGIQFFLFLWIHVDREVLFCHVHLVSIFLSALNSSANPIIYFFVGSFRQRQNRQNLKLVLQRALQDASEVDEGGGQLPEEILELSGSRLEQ
Chain of hERG channel (Q12809 whole entry): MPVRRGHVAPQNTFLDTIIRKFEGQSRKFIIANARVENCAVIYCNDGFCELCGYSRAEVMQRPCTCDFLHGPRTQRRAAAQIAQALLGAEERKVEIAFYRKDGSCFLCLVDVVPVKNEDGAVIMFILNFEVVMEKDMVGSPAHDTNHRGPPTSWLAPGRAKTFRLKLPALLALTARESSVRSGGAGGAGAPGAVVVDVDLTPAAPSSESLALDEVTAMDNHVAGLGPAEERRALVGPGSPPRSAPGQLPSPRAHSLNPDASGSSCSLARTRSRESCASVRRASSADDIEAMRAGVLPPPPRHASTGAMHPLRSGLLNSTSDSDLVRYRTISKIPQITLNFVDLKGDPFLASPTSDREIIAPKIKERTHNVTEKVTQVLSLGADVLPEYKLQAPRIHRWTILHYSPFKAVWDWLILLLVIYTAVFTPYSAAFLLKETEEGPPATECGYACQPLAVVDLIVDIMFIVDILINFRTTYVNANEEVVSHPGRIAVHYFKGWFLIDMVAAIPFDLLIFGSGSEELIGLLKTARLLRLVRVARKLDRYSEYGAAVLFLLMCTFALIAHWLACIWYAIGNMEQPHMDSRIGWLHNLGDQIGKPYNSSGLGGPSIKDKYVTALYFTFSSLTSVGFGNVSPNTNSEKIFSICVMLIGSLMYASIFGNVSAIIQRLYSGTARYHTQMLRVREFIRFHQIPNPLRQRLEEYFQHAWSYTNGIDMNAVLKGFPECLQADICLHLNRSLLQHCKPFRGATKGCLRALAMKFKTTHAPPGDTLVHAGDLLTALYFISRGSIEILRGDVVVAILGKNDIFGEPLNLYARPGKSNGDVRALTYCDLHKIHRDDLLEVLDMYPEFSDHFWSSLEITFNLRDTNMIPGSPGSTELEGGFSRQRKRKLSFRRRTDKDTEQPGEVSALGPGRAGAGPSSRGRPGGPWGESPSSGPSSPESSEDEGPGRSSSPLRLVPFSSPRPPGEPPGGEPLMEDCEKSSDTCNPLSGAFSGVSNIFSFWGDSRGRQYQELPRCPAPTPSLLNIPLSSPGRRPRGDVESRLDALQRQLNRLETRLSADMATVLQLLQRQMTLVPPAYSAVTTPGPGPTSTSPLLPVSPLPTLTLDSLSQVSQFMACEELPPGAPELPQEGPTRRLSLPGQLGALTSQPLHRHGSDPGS

With `Cc1ccccc1Oc1ncnc2sccc12` [Compound 1b, 4-(o-Tolyloxy)thieno[2,3-d]pyrimidine] as the compound, how does the “allosteric MRGPRX1 activator activity” value (MRGPRX1 [1]) read?
Its value is “active allosteric MRGPRX1 activator”.

For `Cc1sc2ncnc(Oc3ccccc3)c2c1C` [Compound 1c, 5,6-Dimethyl-4-phenoxythieno[2,3-d]pyrimidine], which “fold loss in potency compared to 1b” value (human MRGPRX1 [2]) is on record?
Its value is 4 fold.

With `Cc1sc2ncnc(Oc3ccccc3F)c2c1C` [Compound 1f, 4-(2-Fluorophenoxy)-5,6-dimethylthieno[2,3-d]pyrimidine] as the compound, how does the major metabolite identification [3] read?
The major metabolite identification was “insertion of an oxygen atom into the parent compound”.

Which “ipsilateral paw withdrawal latency (PWL) to radiant heat” value (humanized MRGPRX1 mice [4]; 1 and 2 hours post-drug on day 12 post-injury) does the source give for `CC(C)(C)c1sc2ncnc(Oc3ccccc3OC(F)(F)F)c2c1-c1ccc(Cl)c(Cl)c1` [Compound 1t, 6-tert-butyl-5-(3,4-dichlorophenyl)-4-(2-(trifluoromethoxy)phenoxy)thieno[2,3-d]pyrimidine] here?
Its value is “significantly increased ipsilateral PWLs from pre-drug level”.

What about the “ipsilateral paw withdrawal latency (PWL) to radiant heat” value (humanized MRGPRX1 mice [4]; 2 hours post-drug on day 26 post-injury) of the same compound?
The value was “significantly increased ipsilateral PWLs from pre-drug level”.

What about the “contralateral hind paw PWL” value (humanized MRGPRX1 mice [4]; after drug treatment) of the same compound?
The value was “no significant change of PWLs”.

What about the “inhibition of hERG channel” value (hERG channel) of the same compound?
The value was “more than 50%”.

What about the “itch side effects (spontaneous scratch bouts)” value (humanized MRGPRX1 mice [5]) of the same compound?
The value was “lack of spontaneous scratch bouts”.

And the overt adverse effects (humanized MRGPRX1 mice [5]; compared to vehicle)?
The overt adverse effects was “no overt adverse effects”.

And the “exploratory performance in the open field test” value (naïve MRGPRX1 mice [6])?
Its value is “neither compound 1t (100 mg/kg, po) nor vehicle significantly impaired exploratory performance”.

And the “performance on the rotarod test” value (naïve MRGPRX1 mice [7])?
Its value is “no difference in performance on the rotarod test”.

And the intrinsic agonist activity (human MRGPRX1 [8])?
Its intrinsic agonist activity is “no intrinsic agonist activity”.

What about the “Cmax in the spinal cord relative to the EC50 value” ([9]; 100 mg/kg po) of the same compound?
Its value is “more than 40 fold”.

What about the Cmax ([9]; brain, 100 mg/kg po) of the same compound?
Its Cmax is 0.82 ± 0.05 nmol·h/g.

What about the Kp ([9]; brain/plasma, brain, 100 mg/kg po) of the same compound?
The Kp was 0.022.

And the Kp ([9]; spinal cord/plasma, spinal cord, 100 mg/kg po)?
The Kp was 0.127.

And the AUC0-last [9, 12]?
The AUC0-last was 13.79 ± 0.14 nmol·h/g.

What about the Cmax [9, 12] of the same compound?
The Cmax was 4.60 ± 0.60 nmol·h/g.

And the “inhibition of 5 of the 44 targets” value [10]?
The value was 50−64%.

And the “selectivity for MRGPRX1 over MRGPRX2” value (MRGPRX2)?
Its value is “at least 50 fold”.

And the “MRGPRX2 PAM activity” value (MRGPRX2; at 5 μM, in presence of EC20 concentration of C48/80)?
The value was “no MRGPRX2 PAM activity”.

Which “pain hypersensitivity after injury” value (MRGPRX1 [11]; intrathecal injection) does the source give for `CCOc1ccccc1NC(=O)c1ccccc1NS(=O)(=O)C1CC1` [ML382, 2-[(Cyclopropylsulfonyl)amino]-N-(2-ethoxyphenyl)benzamide] here?
Its value is “inhibit pain hypersensitivity after injury”.

What about the itch side effects (MRGPRX1 [11]; systemic administration) of the same compound?
The itch side effects was “did not elicit itch side effects”.
